Measurements reported in ChEMBL document CHEMBL1933058, “5-(2-amino-pyrimidin-4-yl)-1H-pyrrole and 2-(2-amino-pyrimidin-4-yl)-1,5,6,7-tetrahydro-pyrrolo[3,2-c]pyridin-4-one derivatives as new classes of selective and orally available Polo-like kinase 1 inhibitors” (Bioorg Med Chem Lett, 2012).
pIC50: −log10 of the molar value. The source made the active and inactive calls. The calls are words filed in the database; no cut-off is given here.

Experiments:
A2780 [1] = assay: Cell cycle arrest in human A2780 cells assessed as accumulation at G2/M phase at 0.05 to 5 uM after 24 hrs by FACS analysis; assay type: functional, cell-based
Method in brief: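 A2780 cells were exposed for 24 h to 0.05, 0.5 or 5 µM. Cell-cycle distribution was read by flow cytometry (FACS), scoring G2-M accumulation. Nocodazole-treated cells served as positive control.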

A2780 [2] = assay: Induction of apoptosis in human A2780 cells assessed as caspase3 activation at 5 uM after 24 hrs by Western blotting analysis; assay type: functional, cell-based
Method in brief: (§1)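 A2780 cells were treated for 24 h at 0.05, 0.5 and 5 µM, with nocodazole as positive control. Lysates were immunoblotted for pSer10 histone H3, pThr199 nucleophosmin, cyclin B1, cyclin A, PARP cleavage and caspase 3 activation.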

A2780 [3] = assay: Induction of apoptosis in human A2780 cells assessed as PARP cleavage at 5 uM after 24 hrs by Western blotting analysis; assay type: functional, cell-based; method in brief: as §1
A2780 [4] = assay: Cell cycle arrest in human A2780 cells assessed as increase of phospho Ser10 histone H3 level after 24 hrs by Western blotting analysis; assay type: functional, cell-based; method in brief: as §1
A2780 [5] = assay: Cell cycle arrest in human A2780 cells assessed as reduction of phospho Ser46 TCTP level at 0.05 to 5 uM after 1 hr by Western blotting analysis; assay type: functional, cell-based
Method in brief: (§2)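 A2780 cells got 1 h exposure at 0.05, 0.5 and 5 µM, with nocodazole-treated cells as comparator. Western blot was used to probe the PLK1 substrate marker pSer46 TCTP and the mitotic marker pSer10 histone H3.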

A2780 [6] = assay: Cell cycle arrest in human A2780 cells assessed as increase of phospho Ser10 histone H3 level at 0.05 to 5 uM after 1 hr by Western blotting analysis; assay type: functional, cell-based; method in brief: as §2
A2780 [7] = assay: Cell cycle arrest in human A2780 cells assessed as induction of phospho Thr199 nucleophosmin level after 24 hrs by Western blotting analysis; assay type: functional, cell-based; method in brief: as §1
[8] = biological target: Serine/threonine-protein kinase PLK1 (Homo sapiens, UniProt P53350); assay: Inhibition of PLK1
Serine/threonine-protein kinase PLK1, sequence (P53350 whole entry): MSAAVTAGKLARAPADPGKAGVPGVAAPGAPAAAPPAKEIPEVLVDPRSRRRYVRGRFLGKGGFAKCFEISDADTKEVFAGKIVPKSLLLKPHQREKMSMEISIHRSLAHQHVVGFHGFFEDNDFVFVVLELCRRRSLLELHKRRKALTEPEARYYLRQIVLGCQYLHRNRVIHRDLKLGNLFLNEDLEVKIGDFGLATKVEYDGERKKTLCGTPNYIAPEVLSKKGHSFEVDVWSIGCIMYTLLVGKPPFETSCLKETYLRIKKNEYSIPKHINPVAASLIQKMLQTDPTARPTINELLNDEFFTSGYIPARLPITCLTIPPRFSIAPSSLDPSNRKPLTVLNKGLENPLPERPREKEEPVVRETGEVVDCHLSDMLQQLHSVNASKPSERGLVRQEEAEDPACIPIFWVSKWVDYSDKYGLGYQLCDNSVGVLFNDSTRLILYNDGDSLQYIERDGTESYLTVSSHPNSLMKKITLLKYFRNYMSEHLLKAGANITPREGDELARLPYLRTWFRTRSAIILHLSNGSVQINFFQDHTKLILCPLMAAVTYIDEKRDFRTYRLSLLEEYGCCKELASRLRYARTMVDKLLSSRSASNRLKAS

[9] = biological target: Serine/threonine-protein kinase PLK2 (Homo sapiens, UniProt Q9NYY3); assay: Inhibition of PLK2
Serine/threonine-protein kinase PLK2, sequence (Q9NYY3 whole entry): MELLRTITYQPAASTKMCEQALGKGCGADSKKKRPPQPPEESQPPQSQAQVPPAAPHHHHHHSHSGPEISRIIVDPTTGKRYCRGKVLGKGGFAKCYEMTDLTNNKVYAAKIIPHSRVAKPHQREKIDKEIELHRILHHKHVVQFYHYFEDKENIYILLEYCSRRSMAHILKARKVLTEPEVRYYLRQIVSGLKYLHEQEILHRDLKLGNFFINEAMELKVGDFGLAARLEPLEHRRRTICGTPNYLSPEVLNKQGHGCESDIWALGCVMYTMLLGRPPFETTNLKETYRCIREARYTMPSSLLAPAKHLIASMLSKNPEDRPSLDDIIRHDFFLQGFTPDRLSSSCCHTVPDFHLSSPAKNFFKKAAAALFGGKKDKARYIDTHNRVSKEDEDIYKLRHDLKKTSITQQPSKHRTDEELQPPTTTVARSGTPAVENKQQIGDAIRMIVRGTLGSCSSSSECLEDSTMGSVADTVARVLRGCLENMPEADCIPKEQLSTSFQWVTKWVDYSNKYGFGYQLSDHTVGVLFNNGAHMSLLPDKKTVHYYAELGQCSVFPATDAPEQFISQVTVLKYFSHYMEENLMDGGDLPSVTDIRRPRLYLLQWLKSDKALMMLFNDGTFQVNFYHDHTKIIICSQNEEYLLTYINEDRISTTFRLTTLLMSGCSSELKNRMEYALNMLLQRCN

[10] = biological target: Cyclin-dependent kinase 2/cyclin A (Homo sapiens, UniProt P24941); assay: Inhibition of CDK2/cyclin A; assay type: protein-complex assay
Aurora kinase A = biological target: T1, Aurora kinase A (Homo sapiens, UniProt O14965); assay: Inhibition of Aurora-A
T1 sequence (O14965 whole entry): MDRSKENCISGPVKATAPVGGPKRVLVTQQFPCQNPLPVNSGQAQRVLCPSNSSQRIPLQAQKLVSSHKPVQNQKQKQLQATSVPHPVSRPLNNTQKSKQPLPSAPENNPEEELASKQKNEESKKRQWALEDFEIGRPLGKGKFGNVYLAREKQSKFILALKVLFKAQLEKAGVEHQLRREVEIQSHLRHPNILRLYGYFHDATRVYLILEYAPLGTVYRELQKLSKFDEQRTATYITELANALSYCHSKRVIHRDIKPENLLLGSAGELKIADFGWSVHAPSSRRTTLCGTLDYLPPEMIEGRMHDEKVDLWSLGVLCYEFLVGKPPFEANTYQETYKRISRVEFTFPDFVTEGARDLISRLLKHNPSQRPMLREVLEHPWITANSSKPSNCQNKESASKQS

[11] = biological target: Serine/threonine-protein kinase PLK3 (Homo sapiens, UniProt Q9H4B4); assay: Inhibition of PLK3
Serine/threonine-protein kinase PLK3, sequence (Q9H4B4 whole entry): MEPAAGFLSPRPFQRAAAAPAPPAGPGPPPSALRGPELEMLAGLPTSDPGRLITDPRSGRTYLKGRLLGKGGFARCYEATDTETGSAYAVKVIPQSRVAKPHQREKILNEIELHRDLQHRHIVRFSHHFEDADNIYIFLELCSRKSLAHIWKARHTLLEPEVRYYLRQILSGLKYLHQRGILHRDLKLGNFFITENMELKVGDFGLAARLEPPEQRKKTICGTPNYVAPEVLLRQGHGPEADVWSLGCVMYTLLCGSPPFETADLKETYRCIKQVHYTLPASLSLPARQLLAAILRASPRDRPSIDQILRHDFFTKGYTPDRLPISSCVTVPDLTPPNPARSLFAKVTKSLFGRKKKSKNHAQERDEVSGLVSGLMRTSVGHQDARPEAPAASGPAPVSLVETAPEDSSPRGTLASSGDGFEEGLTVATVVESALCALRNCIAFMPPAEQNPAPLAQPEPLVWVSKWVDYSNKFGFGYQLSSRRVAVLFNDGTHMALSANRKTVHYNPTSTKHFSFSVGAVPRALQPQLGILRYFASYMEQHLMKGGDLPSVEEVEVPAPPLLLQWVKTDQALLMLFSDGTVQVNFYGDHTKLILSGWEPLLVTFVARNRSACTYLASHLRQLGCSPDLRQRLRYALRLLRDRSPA

A2780 [12] = assay: Antiproliferative activity against human A2780 cells; assay type: functional, cell-based

SMILES	Activity (A2780 [1])	Activity (A2780 [2])	Activity (A2780 [3])	Activity (A2780 [4])	Activity (A2780 [5])	Activity (A2780 [6])	Activity (A2780 [7])	pIC50 [8]	pIC50 [9]	pIC50 [10]	pIC50 (Aurora kinase A)	pIC50 [11]	pIC50 (A2780 [12])
CN1CCN(c2ccc(OC(F)(F)F)c(Nc3nccc(-c4cc(C(N)=O)cn4C)n3)c2)CC1	Active	Active	Active	Dose-dependent effect	Active	Active	Dose-dependent effect	–	–	–	–	–	–
Cn1cc(C(N)=O)cc1-c1ccnc(Nc2cc(N3CCN(C(=O)OC(C)(C)C)CC3)ccc2OC(F)(F)F)n1	–	–	–	–	–	–	–	< 5.00	< 5.00	< 5.00	< 5.00	< 5.00	5.35
CN1CCN(c2ccc(OC(F)(F)F)c(Nc3nccc(-c4cc(C(N)=O)cn4CCOC4CCCCO4)n3)c2)CC1 (configuration not stated)	–	–	–	–	–	–	–	6.57	< 5.00	< 5.00	< 5.00	< 5.00	5.17
CN1CCN(c2ccc(OC(F)(F)F)c(Nc3nccc(-c4cc(C(N)=O)cn4CCO)n3)c2)CC1	–	–	–	–	–	–	–	6.82	< 5.00	< 5.00	< 5.00	< 5.00	5.60
CN1CCN(c2ccc(OC(F)(F)F)c(Nc3nccc(-c4cc5c(n4C)CCN(C(=O)OC(C)(C)C)C5=O)n3)c2)CC1	–	–	–	–	–	–	–	6.09	< 5.00	< 5.00	< 5.00	< 5.00	6.75
CN1CCN(c2ccc(OC(F)(F)F)c(Nc3nccc(-c4cc(C(N)=O)cn4CC(F)(F)F)n3)c2)CC1	–	–	–	–	–	–	–	7.74	< 5.00	< 5.00	< 5.00	< 5.00	6.96
